HUVEC prolif 384: inhibitors of HUVEC proliferation, primary screen, cell-based, 384-well; CellTiter-Glo luminescence, 72 h; stronger effect = lower value; viability, % at 10 µM (by protocol); hit rate 1.1% among 86,000;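 active = viability at or below 30%; inactive = viability above 30%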
Lung fibro prol: antiproliferative effect on LL 47 fibroblasts – human, LL 47 cells, CellTiter-Glo luminescence, primary screen. LL 47 human lung fibroblast viability, ATP luminescence; stronger effect = lower value. viability, % at 10 µM. hit rate 1.1% among 85,000;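 active = viability at or below 50% in the single dose screen; inactive = viability above 50%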;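 also: compound exposure lasted 72 h before the ATP readout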
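Material: Human LL 47 lung fibroblast cells | Input: 1,150 cells/well | Buffer or medium: IMEM plus 15% FBS | Compound dosing: 0.1% DMSO in all compound wells | Times: Overnight cell rest, 72 h compound treatment at 37 °C | Signal: CellTiter-Glo luminescence measuring cellular ATP | Measure: % viability versus median cells-only luminescence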
Jurkat tox 60K: cytotoxicity toward Jurkat T cells, primary screen, cytotoxicity control, cell-based, Jurkat E6.1, 60K MLSMR library; hit rate 1.2% among 56,000; AID 463, 2006; inhibition, % at 4 µM; Jurkat E6.1 viability, ATP luminescence, 48 h;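 active = inhibition above the mean inhibition of all tested compounds plus 3 SD, cut at about 28% in these data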
H69AR inhibit: proliferation blockers of H69AR lung cancer cells, primary screen, cell-based, human, 86K library; hit rate 6% among 85,000; viability, % at 10 µM; H69AR lung tumor viability, ATP luminescence, 72 h; stronger effect = lower value;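 active = viability at or below 40%; inactive = viability above 40%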;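 also: multidrug resistant small cell line overexpressing MRP-1 efflux transporter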
Numbers stand for hits; . = inactive; / = not tested or not shown. Only some compounds are listed: those with a hit (about 6.6% of all), similar ones and a draw of the others.

SMILES	HUVEC prolif 384	Lung fibro prol	Jurkat tox 60K	H69AR inhibit
Cc1c(C#N)sc2nc(-c3ccccc3)nc(N3CCCC3)c12	.	.	.	.
Cc1cc(-n2c(SCC(=O)NCc3cccs3)nc3n[nH]c(C)c3c2=N)ccc1Cl	.	.	.	24
COc1ccccc1NC(=O)c1ccc(NC(=O)CSc2nnnn2C)cc1	.	.	.	2.2
CC(=O)Nc1sc(C)c(C)c1C(=O)OC1CCOC1=O (centres undefined)	.	.	.	.
CN1CCN(C2=Cc3ccccc3Sc3cc(F)c(F)cc32)CC1	6.7	.	/	7.1
O=C(CSc1nc(-c2ccccc2)c(-c2ccccc2)[nH]1)NCc1ccco1	.	.	/	.
Cn1c(=O)c2c(nc(SCC(=O)N3CCc4ccccc43)n2Cc2ccc(F)cc2)n(C)c1=O	.	.	/	.
Cc1nc2sccn2c1-c1nc(C2CC2)c(C(=O)c2ccc3c(c2)NC(=O)CO3)s1	.	.	.	.
Nc1c(C(=O)Nc2ccccc2)sc2nc3c(c(-c4ccco4)c12)CCC3	.	.	/	.
Cc1ccc2c(CSc3nc4ccccc4c(=O)n3CCCO)cc(=O)oc2c1	.	.	.	.
O=C(Cn1nnc(-c2ccccc2)n1)N=Nc1c(O)[nH]c2ccccc12	.	.	/	.
COc1ccccc1-n1cnc(N)c1C(C)=O	.	.	.	.
O=C1C(Cl)=C(Nc2ccccc2O)C(=O)N1c1ccccc1	.	.	/	39
Cc1cc2c3c(c1C)C1(C(=O)N3C(C)(C)CC2C)C(C#N)=C(N)Oc2n[nH]c(C)c21 (centres undefined)	.	.	.	.
Cc1nc2c(cnn2-c2ccc(Cl)cc2)c(=O)n1-c1ccc2c(c1)OCCO2	.	.	.	.
CN(CC(=O)NCCN1CCN(c2ccccc2)CC1)S(=O)(=O)c1ccc2c(c1)CCC(=O)N2	.	.	/	.
CCOc1ccc(-c2cc(C(=O)N3CCN(C)CC3)c3ccccc3n2)cc1	.	.	.	.
COc1cc(NS(=O)(=O)c2ccc3c(c2)oc(=O)n3C)cc(OC)c1OC	.	.	40	27
CCOc1cc(C2Nc3cccc4cccc(c34)N2)ccc1O	.	.	/	36.1
CCS(=O)(=O)CCSc1nc2ccccc2o1	.	.	.	.
CCOc1cc(C)c(-c2onc(C(F)(F)F)c2-c2csc(C)n2)c(O)c1	.	.	/	3.9
O=C(Nn1c(-c2ccc(F)cc2)nc2ccccc2c1=O)C1CCCCC1	.	.	/	.
COc1ccc(-c2cc(C(=O)N3CCN(c4ccccn4)CC3)c3ccccc3n2)cc1	.	.	/	16
CN1CCN(c2ccc(NC(=O)c3cccc(OCc4ccccc4)c3)cc2)CC1	3.5	.	.	32
COc1cc2c(N3CCOCC3)cc(O)c(CC(=O)Nc3ccccc3)c2cc1OC	.	48	.	.
SMILES	HUVEC prolif 384	Lung fibro prol	Jurkat tox 60K	H69AR inhibit
CSc1nc(SCC(=O)NCc2ccco2)c2c3c(sc2n1)COC(C)(C)C3	.	.	/	23
COc1ccc2cc(CN(Cc3cccnc3)S(=O)(=O)c3ccccc3)c(=O)[nH]c2c1	.	.	.	.
CCCCCNC(=O)Cc1cc(=O)[nH]c(=O)[nH]1	.	.	/	.
C=CCOn1c(C)c(C(C)=O)c2c3nonc3ccc21	.	.	/	.
C/C(=N\O)C(=O)C(CN1CCCCC1)CN1CCCCC1	.	15	.	0.4
CC(O)CNc1nc2ccccc2n1CC(=O)NCCc1ccc(Cl)cc1 (centres undefined)	.	.	/	.
CCCCCOP(=O)(OCCCCC)C1(NS(=O)(=O)c2ccccc2)C=CC(=O)c2ccccc21 (centres undefined)	.	.	/	19
COc1ccccc1C(=O)Nc1ccccn1	.	.	.	.
O=C(Nc1ccccc1)c1ccc(NCc2ccco2)c(S(=O)(=O)N2CCOCC2)c1	.	.	.	39.3
N#CC1=C(N)Oc2cc(N)ccc2C1C1CCCCC1 (centres undefined)	.	.	84	24
O=C(CCNc1ccc(F)c(Cl)c1)c1ccco1	.	.	65	1.8
COCCNC(=O)c1cc2c(=O)n(C)c3ccccc3c2n1C	.	.	.	.
COc1ccc(C(=O)Nc2ccccc2C(=O)NC(C(=O)NCc2ccco2)C(C)C)cc1 (centres undefined)	.	38.5	.	1.2
COc1ccc(C(=O)Nc2ccc(-c3ccc(C)o3)cc2)cc1S(=O)(=O)N1CCOCC1	.	.	.	21.8
CCN(CC)S(=O)(=O)c1csc(C(=O)OCC(=O)c2ccccc2)c1	.	/	/	.
Cc1cc(C)cc(C(=O)O/N=C(\N)c2ccc(Br)cc2)c1	.	.	/	34
COc1cccc(NC(=O)CSC2=C(C#N)C(c3ccco3)C3=C(CCCC3=O)N2)c1 (centres undefined)	.	.	/	.
CCOC(=O)c1cc2c(N)c(C(=O)c3cc(C#N)c(SC)nc3C)sc2nc1C	.	/	.	16.1
Cc1nc(-c2c(C(F)(F)F)noc2-c2ccc(O)cc2O)cs1	.	.	/	.
COc1ccccc1C1c2c(oc3ccc(Cl)cc3c2=O)C(=O)N1c1cc(C)on1 (centres undefined)	.	36	.	40
Cn1nnnc1SCC(=O)Nc1ccc(Oc2ccc(Cl)cc2)cc1	.	.	50.9	.
CCCSc1nc2c(cnn2-c2ccccc2)c(=O)[nH]1	.	.	.	.
CC(c1ccco1)N(C(=O)CSc1ccc(Br)cc1)c1ccccn1 (centres undefined)	.	.	.	.
CC1CCN(S(=O)(=O)c2ccc(NC(=O)Cc3cccs3)cc2)CC1	.	.	/	.
C=CCNc1ncnc2ccccc12	.	.	.	.
SMILES	HUVEC prolif 384	Lung fibro prol	Jurkat tox 60K	H69AR inhibit
COCCn1nnnc1C(C(C)C)N(Cc1ccccc1)Cc1cc2cc(OC)ccc2[nH]c1=O (centres undefined)	.	.	.	4.8
O=C(Cc1c(F)cccc1Cl)NCC1CCCO1 (centres undefined)	.	.	.	.
CCN1CCCC1CNC(=O)C1CCN(Cc2nc(-c3cccc(Br)c3)oc2C)CC1 (centres undefined)	18	29	.	.
O=C1/C(=C/c2cccnc2)Oc2cc(OS(=O)(=O)c3ccc(Cl)cc3)ccc21	.	.	/	.
Cc1nnc(NC(=O)c2ccc(S(=O)(=O)N(C)Cc3ccccc3)cc2)o1	.	.	.	24
Cc1ccc(C2NC(=O)c3ccccc3N2)s1 (centres undefined)	.	.	75.0	31.6
CCOc1ccc(-c2[nH]ncc2-c2ccc(OC)c(OC)c2)c(O)c1	.	.	92	14
CCC(C)NC(=O)C1c2ccccc2C(=O)N(c2ccc(OC)cc2)C1c1ccc(OC)cc1 (centres undefined)	.	.	/	.
CCOc1ccccc1C(=O)Nc1cccc(-c2nnc(-c3ccccc3)o2)c1	.	.	/	8.7
Cc1ccc(C(=O)N2c3ccccc3N(Cc3ccccc3)C(=O)C2(C)C)cc1	.	.	/	.
Cc1cc(C)n(-c2nc(-n3nc(C)cc3C)c3c4c(sc3n2)COC(C)(C)C4)n1	.	.	/	25.6
